ChEMBL document CHEMBL4680177, “Novel distamycin analogues that block the cell cycle of African trypanosomes with high selectivity and potency” (Eur J Med Chem, 2020)
Active and inactive are the calls of the source. The rule behind the calls is not given here.

How the values were obtained:
[1] = test system: Trypanosoma brucei brucei; experiment: Antitrypanosomal activity against bloodstream form Trypanosoma brucei brucei 427 […] assessed as cell viability at 5 uM after 24 hrs by propidium iodide staining based flow cytometric analysis relative to control; type: functional
Procedure, shortened: (§1)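 Bloodstream T. b. brucei 427 expressing hGrx1-roGFP2 (line 449_Grx-roGFP2), grown in HMI-9 with 10% FBS, 37 °C, 5% CO2. Biosensor induced with oxytetracycline (1 µg/mL final). Exponential-phase cells seeded at 5×10^5/mL and exposed 24 h to a single 5 µM screen, or to 0.0001–120 µM for EC50. DMSO ≤1% v/v. Viability read by PI exclusion on flow cytometry, expressed relative to DMSO control. EC50 from nonlinear fit; ≥3 replicates, S.D.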

[2] = test system: Trypanosoma brucei brucei; experiment: Antitrypanosomal activity against bloodstream form Trypanosoma brucei brucei 427 […] assessed as cell viability upto 60 uM after 48 hrs by propidium iodide staining based flow cytometric analysis; type: functional, organism-based; conditions: dose microM <=60, time 48.0 hrs
Procedure, shortened: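 Viability of bloodstream T. b. brucei 427 redox-reporter line under lower-density conditions: 1.2×10^4 parasites/mL seeded, 48 h exposure, compound tested up to 60 µM. Nifurtimox included as positive control. Viability read by PI exclusion on flow cytometry.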

J774 [3] = experiment: Cytotoxicity against mouse J774 cells assessed as reduction in cell viability >120 uM after 24 hrs by WST-1 assay; type: cell-based; conditions: j774, 24 h
Procedure, shortened: (§2)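 J774 murine macrophages in DMEM with 10% FBS, 37 °C, 5% CO2. Exposed 24 h to a 6-point compound series, in triplicate, up to 120 µM with DMSO 1% v/v. Viability read with WST-1 reagent relative to DMSO control and EC50 taken from nonlinear fit. The selectivity index is the macrophage EC50 divided by the trypanosome EC50.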

J774 [4] = experiment: Cytotoxicity against mouse J774 cells assessed as reduction in cell viability at 120 uM after 24 hrs by WST-1 assay; type: cell-based; conditions: j774, 24 h; procedure, shortened: as §2
[5] = Selectivity index, ratio of EC50 for cytotoxicity against mouse J774 cells to EC50 for antitrypanosomal activity against bloodstream form Trypanosoma brucei brucei 427; type: toxicity, cell-based; conditions: read-out: Ratio EC50; procedure, shortened: as §2
[6] = test system: Trypanosoma brucei brucei; experiment: Antitrypanosomal activity against bloodstream form Trypanosoma brucei brucei 427 […] assessed as cell viability after 24 hrs by propidium iodide staining based flow cytometric analysis; type: functional, organism-based; conditions: Trypanosoma brucei, 427, 24 h; procedure, shortened: as §1
[7] = test system: Trypanosoma brucei brucei; experiment: Induction of membrane permeability in bloodstream form Trypanosoma brucei brucei 427 assessed as change in integrity at EC50 concentration after 4 hrs by propidium iodide staining based flow cytometric analysis
[8] = test system: Trypanosoma brucei brucei; experiment: (§3) Antitrypanosomal activity against bloodstream form Trypanosoma brucei brucei 427 […] assessed as cell viability at 1000 nM preincubated in heat-inactivated serum for 45 mins followed by culture addition and measured after 24 hrs by propidium iodide staining based flow cytometric analysis (reference value: 98.5 +/- 1.4%); type: functional; conditions: time 48.0 hrs, in the assay text read “for 24 hrs” for “for 45 mins”
Procedure, shortened: (§4)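 Compound at 100 µM, with ≤1% v/v DMSO, held 24 h at 37 °C in fresh serum or in serum heat-inactivated at 54 °C for 45 min. It was then added to 449-hGrx-roGFP2 T. brucei cultures at 10 or 1000 nM final. Viability after 24 h was read by PI flow cytometry as in the standard assay. Untreated serum-exposed controls were included; mean ± SD.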

[9] = test system: Trypanosoma brucei brucei; experiment: as §3, with “fresh” for “heat-inactivated”, “100” for “98.5”, “3.5%)” for “1.4%)”; type: functional; conditions: time 48.0 hrs, in the assay text read “for 24 hrs” for “for 45 mins”; procedure, shortened: as §4
DNA [10] = experiment: Competitive binding affinity to Escherichia coli XL-1 pUC18 K-DNA at 20 uM after 120 mins by DAPI staining based spectrofluorimetric method relative to control; type: nucleic-acid assay
Procedure, shortened: (§5)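 pUC18 or pUC18 carrying a T. brucei minicircle, 5 nM in PBS pH 7.4, incubated 30 or 120 min with 20 µM compound or DMSO 1% v/v. DAPI then added to 500 nM final and emission recorded by spectrofluorimetry (ex 358 nm, em 368–600 nm). Fluorescence normalized to the DNA+DMSO+DAPI control set at 100%. Mean ± S.D., n=3.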

[11] = test system: Trypanosoma brucei brucei; experiment: Induction of cell cycle arrest in bloodstream form Trypanosoma brucei brucei 427 assessed as accumulation at G2/M phase at 7 nM after 24 hrs by propidium iodide staining based flow cytometric analysis (reference value: 20%); type: functional
[12] = test system: Trypanosoma brucei brucei; experiment: Induction of cell cycle arrest in bloodstream form Trypanosoma brucei brucei 427 assessed as accumulation at G0/G1 phase at 7 nM after 24 hrs by propidium iodide staining based flow cytometric analysis (reference value: 49%); type: functional
DNA [13] = experiment: Competitive binding affinity to Escherichia coli XL-1 pUC18 plasmid DNA at 20 uM after 120 mins by DAPI staining based spectrofluorimetric method relative to control; type: nucleic-acid assay; procedure, shortened: as §5
[14] = test system: Trypanosoma brucei brucei; experiment: Induction of cell cycle arrest in bloodstream form Trypanosoma brucei brucei 427 assessed as accumulation at S phase at 7 nM after 24 hrs by propidium iodide staining based flow cytometric analysis (reference value: 31%); type: functional
[15] = test system: Trypanosoma brucei brucei; experiment: Antitrypanosomal activity against bloodstream form Trypanosoma brucei brucei 427 assessed as cell viability at 1000 nM after 24 hrs by propidium iodide staining based flow cytometric analysis (reference value: 100 +/- 10%); type: functional
[16] = test system: Trypanosoma brucei brucei; experiment: Antitrypanosomal activity against bloodstream form Trypanosoma brucei brucei 427 assessed as cell viability at 10 nM after 24 hrs by propidium iodide staining based flow cytometric analysis (reference value: 100 +/- 10%); type: functional
[17] = test system: Trypanosoma brucei brucei; experiment: as §3, with “10” for “1000”, “fresh” for “heat-inactivated”, “100” for “98.5”, “3.5%)” for “1.4%)”; type: functional; conditions: time 48.0 hrs, in the assay text read “for 24 hrs” for “for 45 mins”; procedure, shortened: as §4
[18] = test system: Trypanosoma brucei brucei; experiment: Induction of oxidative stress in bloodstream form Trypanosoma brucei brucei 427 up to 5 times EC50 concentration after 4 hrs by propidium iodide staining based flow cytometric analysis; type: functional
J774 [19] = experiment: Cytotoxicity against mouse J774 cells assessed as reduction in cell viability after 24 hrs by WST-1 assay; type: cell-based; conditions: J774, 24 h; procedure, shortened: as §2
[20] = test system: Trypanosoma brucei brucei; experiment: Induction of cell cycle arrest in bloodstream form Trypanosoma brucei brucei 427 assessed as accumulation at single kinetoplast and septum like or partitioned nucleus cells at 7 nM after 24 hrs by DAPI. staining based epifluorescence microscopic analysis relative to control; type: functional
Procedure, shortened: (§6)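 Parasites at 5×10^5/mL treated 24 h with DMSO 1%, DAC 41 nM, or compound at 12 or 7 nM. Cells fixed in 4% paraformaldehyde for 18 min at room temperature and smeared on slides. Mounted in DAPI medium and scored by epifluorescence microscopy (60X/100X) for kinetoplast/nucleus configuration. At least 50 cells per sample.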

[21] = test system: Trypanosoma brucei brucei; experiment: Antitrypanosomal activity against Trypanosoma brucei brucei AnTaT 1.1 infected in Balb/cJ mouse assessed as reduction in parasitemia at 2.09 to 8.36 mg/kg, ip administered for 7 days and measured up to 17 days; type: functional, organism-based; conditions: dose 2.09-8.36 mg/kg, time 7.0 day
Procedure, shortened: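 Female BalB/cJ mice, 6-8 weeks, ~20 g, infected ip with 10^4 bloodstream T. b. brucei AnTaT 1.1. From day 4 post-infection, groups of 6 dosed ip in 300 µL PBS: daily for 7 days at 2.09 or 8.36 mg/Kg, or one 40 mg/Kg dose; vehicle DMSO 3.3 mg/Kg/day for 7 days. Parasitemia from submandibular blood counted by light microscopy in a Neubauer chamber. Detection limit ≥2.5×10^4 parasites/mL. Kruskal-Wallis test versus vehicle.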

[22] = test system: Trypanosoma brucei brucei; experiment: Induction of cell cycle arrest in bloodstream form Trypanosoma brucei brucei 427 assessed as accumulation at G2/M phase at 14 nM after 24 hrs by propidium iodide staining based flow cytometric analysis (reference value: 20%); type: functional
[23] = test system: Trypanosoma brucei brucei; experiment: Induction of cell cycle arrest in bloodstream form Trypanosoma brucei brucei 427 assessed as accumulation at 1K+1N cells at 7 nM after 24 hrs by DAPI. staining based epifluorescence microscopic analysis (reference value: 80%); type: functional; procedure, shortened: as §6
[24] = test system: Trypanosoma brucei brucei; experiment: as §3, with “10” for “1000”; type: functional; conditions: time 48.0 hrs, in the assay text read “for 24 hrs” for “for 45 mins”; procedure, shortened: as §4
[25] = test system: Trypanosoma brucei brucei; experiment: Induction of cell cycle arrest in bloodstream form Trypanosoma brucei brucei 427 assessed as accumulation at G0/G1 phase at 14 nM after 24 hrs by propidium iodide staining based flow cytometric analysis (reference value: 49%); type: functional
[26] = test system: Trypanosoma brucei brucei; experiment: Induction of oxidative stress in bloodstream form Trypanosoma brucei brucei 427 at 250 uM after 20 min by propidium iodide staining based flow cytometric analysis

Compound: CC(=O)Nc1nc(C(=O)Nc2cc(C(=O)Nc3nc(C(=O)O)c(C(C)C)s3)n(C)c2)c(C(C)C)s1
- Activity [1]: 113.1%
- Activity [2]: inactive
- Activity (J774 [3]): Nd(Insoluble)
- Activity (J774 [4]): Non-Toxic

Compound: COC(=O)c1nc(NC(=O)c2cc(NC(=O)c3nc(NC(C)=O)sc3C(C)C)cn2C)sc1C(C)C
- Activity [1]: 5.4%
- selectivity ratio [5]: > 145
- EC50 [6]: 827 nM
- Activity (J774 [3]): Nd(Insoluble)
- Activity (J774 [4]): Non-Toxic

Compound: CCOC(=O)c1csc(NC(=O)c2cc(NC(=O)c3csc(NC(=O)OC(C)(C)C)n3)cn2C)n1
- Activity [7]: inactive
- Activity [8]: 17.5%
- Activity [1]: 0.06%
- Activity [9]: 17.2%
- Activity (DNA [10]): 48%
- Activity [11]: 22%
- selectivity ratio [5]: 5560
- Activity [12]: 44%
- EC50 [6]: 7.1 nM
- Activity (DNA [13]): inactive
- Activity [14]: 34%
- Activity [15]: 10.7%
- Activity [16]: 54.1%
- Activity [17]: 84.2%
- Activity [18]: inactive
- EC50 (J774 [19]): ≥ 40000 nM
- Activity [20]: 26%
- Activity [21]: inactive
- Activity [22]: 94%
- Activity [23]: 46%
- Activity [24]: 104.6%
- Activity [25]: 6%

Compound: CC(C)c1sc(NC(=O)c2cc(NC(=O)c3nc(NC(=O)OC(C)(C)C)sc3C(C)C)cn2C)nc1C(=O)O
- Activity [1]: 48.5%
- Activity (J774 [3]): Nd(Insoluble)
- Activity (J774 [4]): Non-Toxic

Compound: CC1=CC(=O)c2ccccc2C1=O
- Activity [26]: Active

Compound: Cn1cc(NC(=O)c2csc(NC(=O)OC(C)(C)C)n2)cc1C(=O)Nc1nc(C(=O)O)cs1
- Activity [1]: 23.6%
- selectivity ratio [5]: > 35
- EC50 [6]: 3320 nM
- Activity (J774 [3]): Nd(Insoluble)
- Activity (J774 [4]): Non-Toxic
